RORa activator – activators of orphan receptor RORA, primary screen, cell-based, luminescence. Nuclear receptor ROR-alpha (Homo sapiens), P35398. CHO-K1 Gal4-RORA LBD luciferase reporter; percent increase over mock-subtracted basal signal. activation, % at 10 µM. 1.5% of 65,000 active;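 active = activation above the mean of all tested compounds plus 3 SD, cut at about 49% in these data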;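 also: 0% = DMSO-treated RORA cells and 100% = added signal equal to DMSO minus mock-transfected cells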
M1 agonist – M1 muscarinic receptor agonists, primary screen, CHO-M1 cells, Fluo-4 calcium, agonist mode | Muscarinic acetylcholine receptor M1 | Fluo-4 calcium fluorescence; active compounds read high | B-score at 10 µM | 3% of 64,000 active | AID 626, 2007;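 active = fluorescence rise, raw or as B-score row- and column-corrected plate score, outside the 99.7% band of its plate's samples, either direction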
SF-1 act – activators of human SF-1, primary screen, cell-based, CHO-K1, Gal4-SF-1 LBD, luciferase luminescence | 1.9% of 65,000 active | Steroidogenic factor 1 (Homo sapiens), Q13285 | activation, % at 10 µM | CHO-K1 Gal4-SF-1 LBD luciferase reporter; % increase over DMSO SF-1-specific signal | AID 522, 2006;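 active = activation above the mean activation of all tested compounds plus 3 SD, cut at about 50% in these data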
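Test system: CHO-K1 cells with Gal4–hSF-1 LBD chimera plus Gal4-driven luciferase; Input: 4,000 cells/well; Compound: 10 µM only; Times: 20 h compound treatment, 37 °C; Measured by: steady-glow luciferase luminescence, read after 15 min reagent incubation; Measure: percent activation versus DMSO; Control set: DMSO and mock-transfected background; Replicates: one test per compound.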
MT1-MMP txn act – MT1-MMP promoter reporter activation – cell-based, luciferase luminescence, primary screen | AID 750, 2007 | HT1080 MT1-MMP promoter luciferase reporter, overnight; active compounds read high | activation factor at 10 µM | 0.16% of 86,000 active;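 active = activation factor of at least 2 for MT1-MMP transcription at 10 µM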
M1 antagonist – antagonists of rat M1 muscarinic receptor; AID 628, 2007; B-score at 10 µM; 3.4% of 64,000 active; CHO-M1 cells, Fluo-4 calcium, ACh EC80 antagonist mode; active compounds read low;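 active = calcium fluorescence response, raw or row-and-column corrected B-score, differing from the plate sample mean either way at a set confidence level, mostly lower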
Target sequence (P08482 whole entry, looked up): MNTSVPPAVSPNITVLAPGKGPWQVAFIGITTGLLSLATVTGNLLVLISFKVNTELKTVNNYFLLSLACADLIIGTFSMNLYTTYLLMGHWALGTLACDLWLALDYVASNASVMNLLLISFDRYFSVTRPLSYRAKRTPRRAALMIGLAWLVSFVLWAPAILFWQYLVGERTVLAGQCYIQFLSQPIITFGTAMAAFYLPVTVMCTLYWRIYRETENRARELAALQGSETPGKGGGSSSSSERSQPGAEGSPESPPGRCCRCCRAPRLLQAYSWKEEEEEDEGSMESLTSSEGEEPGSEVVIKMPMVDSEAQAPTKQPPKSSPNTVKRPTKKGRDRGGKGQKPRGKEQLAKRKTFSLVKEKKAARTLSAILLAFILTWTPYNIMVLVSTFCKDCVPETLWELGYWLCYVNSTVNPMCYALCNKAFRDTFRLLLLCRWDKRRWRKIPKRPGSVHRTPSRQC
M1 antag conf – rat M1 muscarinic receptor antagonists, confirmation, CHO cells, Fluo-4 calcium, duplicate. ACh EC80 antagonism; active compounds read low. calcium response (max-min fluorescence) at 10 µM. 43% of 1,700 active. AID 677, 2007. shares compounds with M1 antagonist;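 active = calcium response below the same-plate mean of wells given acetylcholine alone at its 80%-effect dose, minus 3 SD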;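 also: raw fluorescence intensity difference in arbitrary instrument units and not normalized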
mGluR4 antag – human mGluR4 response to M1 antagonist hits, M1 allosteric modulator project, cell-based, antagonist mode, secondary assay 1; shares compounds with M1 antagonist; CHO-mGluR4 calcium flux, Fluo-4 fluorescence, glutamate EC80; active compounds read low; fluorescence response (max-min) at 10 µM; 0.9% of 1,700 active; AID 678, 2007;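 active = fluorescence response below the plate's average for near-maximal glutamate wells, less 3 SD of those wells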;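 also: raw unnormalized fluorescence span taken in the window right after glutamate addition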
An asterisk follows results filed as active; · = not tested or not shown. This is a sample that favours compounds with a hit; in the whole collection about 6.3% have one here.

SMILES	RORa activator	M1 agonist	SF-1 act	MT1-MMP txn act	M1 antagonist	M1 antag conf	mGluR4 antag
CCOC(=O)N1CCN(C(=O)C2CCCN(S(=O)(=O)c3cccnc3)C2)CC1 (configuration not stated)	-13	0.91	13	1.1	-0.64	·	·
CCn1c(CNc2ccc(F)cc2)nnc1SCCN1CCCCC1	-7	0.48	-4	1.2	-3.3*	570*	149
Cc1c(C(=O)NCc2cccnc2)oc2ccc(S(=O)(=O)N3CCCCC3)cc12	-9	2.1	-7	1	-0.36	·	·
C=CCOC(=O)Nc1ccc(Cl)cc1NC(=O)OCC=C	20	2.1	1	1.2	-3.8*	674	272
CSc1nc(SCC(N)=O)c2c3c(sc2n1)CN(C)CC3	12	-0.85	0	1	-5.1*	361*	253
COc1ccc(N2C(=O)CSC23C(=O)N2CCCc4cccc3c42)cc1 (configuration not stated)	13	-0.23	-2	1.2	-17*	28*	212
C=CCSc1nc(N)c(C(=O)Nc2ccccc2C)cc1C(N)=O	-4	0.6	-5	1.1	-3*	614	248
O=C(Nc1ccc2c(c1)OCO2)c1ccc(COc2ccc3c(c2)CCC3)o1	-13	-0.66	61*	1.4	-1.9*	647	232
Cc1ccc(NC(=O)N2CCCN(Cc3ccc(F)cc3)C2)cc1C	19	-0.32	-15	1.3	-5.1*	592	283
CCCCCn1c(SCc2cccc(C)c2)nc2c1c(=O)[nH]c(=O)n2C	12	-0.73	-21	·	0.7	·	·
O=C(NC1CCCCC1)c1cccc(Cn2cc(Cl)cn2)c1	·	·	·	1.1	·	·	·
COc1cccc(NC(=O)CCN2C(=O)c3ccccc3S2(=O)=O)c1	·	·	·	1.2	·	·	·
C=C(C)Cn1c(SCC(=O)O)nc2c1c(=O)[nH]c(=O)n2C	-8	-0.28	14	1	-0.76	·	·
Cc1ccc(NC(=O)C2C3CC4OC(=O)C2C4C3)cc1Cl (configuration not stated)	-6	0.4	-3	1	0.2	·	·
CCCCCc1c(C)nc(N2CCc3ccccc3C2)[nH]c1=O	-17	0.55	-5	1.2	-0.4	·	·
CCN1CCN(CC(O)COc2ccc(C(C)=O)cc2)CC1 (configuration not stated)	-27	-1.4	-9	1.1	-0.0022	·	·
CCOC(=O)NCCc1c(C)nc2c(c(C)nn2C(C)(C)C)c1C	-12	-0.83	0	1.3	-0.1	·	·
COc1ccc(-c2noc(-c3cc(C)cc(C)c3)n2)cc1OC	-22	-1.4	7	1.5	-3.1*	468*	231
Cc1c(N=C/C=C/c2ccccc2)c(=O)n(-c2ccccc2)n1C	-8	0.019	7	1.2	-11*	24*	187
Cc1cc(NC(=O)Cn2nc(-c3ccccc3F)ccc2=O)ccc1-n1cnnn1	-18	0.66	1	1.2	0.29	·	·
COc1ccc(Br)cc1CN1CCCC(C(=O)N2CCCCCC2)C1 (configuration not stated)	-8	-1.6	-20	1.1	-3.1*	313*	191
O=C1CC(c2ccc(Cl)c(Cl)c2)CC(O)=C1C=NCCN1CCNCC1 (configuration not stated)	5	0.21	-12	1.1	-13*	173*	238
CSc1nsc(SCC(=O)N2CCCc3ccccc32)n1	-19	0.3	-20	1.1	-0.44	·	·
CCOC(=O)C(N)CSC1CC(=O)N(c2ccc(C(=O)OC)cc2)C1=O (configuration not stated)	-10	-1.9	-2	1.1	0.57	·	·
O=S(=O)(Nc1nc2ccccc2[nH]1)c1ccccc1	-38	0.01	-10	1.1	-5.1*	394*	246
SMILES	RORa activator	M1 agonist	SF-1 act	MT1-MMP txn act	M1 antagonist	M1 antag conf	mGluR4 antag
Cn1c(=O)c2c(nc(CN3CCC(C(N)=O)CC3)n2Cc2c(Cl)cccc2Cl)n(C)c1=O	6	0.54	-1	1.2	-4.1*	547	246
COc1ccc(OC)c(S(=O)(=O)N2CCCc3ccccc32)c1	26	-0.049	13	1	0.51	·	·
CC1(C)CC(=O)C(C=NCC2CCN(C(=O)Nc3ccc(Cl)c(Cl)c3)CC2)=C(O)C1	·	·	·	1.2	·	·	·
O=C(c1ccc(Br)o1)N1CCN(c2ccc3nnc(-c4ccccc4)n3n2)CC1	-8	0.91	-20	·	-6.4*	264*	225
CN1C(=O)c2oc3ccc(Br)cc3c(=O)c2C1c1ccncc1 (configuration not stated)	7	0.0096	-5	1.1	-0.055	·	·
O=S(=O)(c1ccc(NCC2CCCCC2)nc1)N1CCOCC1	-5	0.66	6	0.9	-4.3*	554*	205
COC(=O)[C@@]1(Cc2ccc(OC)cc2)[C@H]2c3cc(C(=O)N4CCCC4)n(Cc4cc(F)c(F)c(F)c4)c3C[C@H]2CN1C(=O)c1ccccc1	·	·	·	1.2	·	·	·
CCCCn1c(=O)[nH]c2ccccc21	-12	-2.2	-13	1	-2.4*	674	225
Clc1ccc(-n2nnnc2-c2ccccc2)cc1Cl	-25	0.35	-9	1.2	-2.6*	516	250

Screening results from PubChem.
